These results are taken from ChEMBL document CHEMBL1134597, “Identification of alkylidene hydrazides as glucagon receptor antagonists” (J Med Chem, 2001).

T1 sequence (P47871 whole entry): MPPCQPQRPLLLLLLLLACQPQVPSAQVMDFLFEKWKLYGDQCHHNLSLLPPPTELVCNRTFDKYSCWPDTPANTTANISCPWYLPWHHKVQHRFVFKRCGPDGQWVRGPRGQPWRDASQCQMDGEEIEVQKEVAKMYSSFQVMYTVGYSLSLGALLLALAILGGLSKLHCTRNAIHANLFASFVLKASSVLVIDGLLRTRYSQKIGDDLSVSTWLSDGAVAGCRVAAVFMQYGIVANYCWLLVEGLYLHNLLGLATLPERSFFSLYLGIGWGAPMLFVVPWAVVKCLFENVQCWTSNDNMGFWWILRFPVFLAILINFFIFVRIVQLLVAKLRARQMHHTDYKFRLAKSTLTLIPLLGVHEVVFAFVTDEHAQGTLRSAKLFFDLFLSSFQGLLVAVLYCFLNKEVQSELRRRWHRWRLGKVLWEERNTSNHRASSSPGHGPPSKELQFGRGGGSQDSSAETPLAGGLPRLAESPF

For one assay, the target named is T1, Glucagon receptor (Homo sapiens, UniProt P47871). The assay can be described thus: Binding affinity towards human Glucagon Receptor by the displacement of [125I]-glucagon. The procedure, abridged:
(§1)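 Competition binding of [125I]glucagon (~25 000 cpm) to plasma membranes (~0.5 μg) from BHK cells transfected with cloned human glucagon receptor; 25 mM HEPES pH 7.4, 0.1% BSA; run in duplicate, 1 h at 37 °C. Bound and free separated by vacuum filtration on GF/C filters, then scintillation counting; IC50 determined.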
For the compound `O=C(N/N=C/c1ccc(O)c2ccccc12)c1ccc(O)c(Cl)c1`, the IC50 (commonly the point on the concentration scale where inhibition reaches its midpoint) worked out at 0.2 µM.

Tested on in another assay: not listed separately
The assay is described as follows: pA2 value for the compound was calculated. The procedure, abridged: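 BHK cells expressing cloned human glucagon receptor (10^6/mL) in HEPES pH 7.4 buffer with 0.1 mM IBMX and 0.2% BSA. Cells pretreated 10 min at 37 °C with several antagonist concentrations, then challenged with increasing glucagon for 20 min. cAMP measured by RIA; pA2 obtained by Schild analysis of rightward-shifted glucagon concentration-response curves.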
Regarding `O=C(N/N=C/c1ccc(O)c2ccccc12)c1ccc(O)c(Cl)c1`, the pA2 (as a rule, a measure of antagonist potency on a negative log scale) is 6.99.

A further assay deals with Glucagon receptor (Rattus norvegicus, UniProt P30082). The assay can be described thus: Binding affinity towards rat Glucagon Receptor. The procedure, abridged: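 Plasma membranes prepared from livers of male Wistar rats (2 μg protein) incubated with ~50 000 CPM 125I-glucagon in 50 mM HEPES, 5 mM EGTA, 5 mM MgCl2, 0.005% tween-20, pH 7.4. Samples diluted in DMSO. Nonspecific binding defined with excess unlabeled glucagon; 2 h at 30 °C; vacuum filtration, gamma counting; curve fitting gave IC50.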
Chain of Glucagon receptor (Rattus norvegicus, UniProt P30082) (P30082 whole entry): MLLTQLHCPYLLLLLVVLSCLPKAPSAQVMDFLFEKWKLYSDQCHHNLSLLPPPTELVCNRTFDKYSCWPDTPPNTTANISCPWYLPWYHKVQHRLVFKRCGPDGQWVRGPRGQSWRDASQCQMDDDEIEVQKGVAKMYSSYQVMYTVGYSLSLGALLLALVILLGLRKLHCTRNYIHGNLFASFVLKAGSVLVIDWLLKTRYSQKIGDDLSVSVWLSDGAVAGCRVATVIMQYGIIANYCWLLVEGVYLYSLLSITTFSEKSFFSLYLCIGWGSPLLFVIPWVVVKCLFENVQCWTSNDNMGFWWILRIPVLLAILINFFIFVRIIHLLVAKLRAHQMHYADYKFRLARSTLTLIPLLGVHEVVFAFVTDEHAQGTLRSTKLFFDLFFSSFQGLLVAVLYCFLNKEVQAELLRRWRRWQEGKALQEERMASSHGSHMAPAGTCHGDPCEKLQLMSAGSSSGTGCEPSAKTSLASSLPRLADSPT
Take `O=C(N/N=C/c1ccc(O)c2ccccc12)c1ccc(O)c(Cl)c1`: the IC50 is 0.027 µM.

A further assay addresses T1, Glucagon receptor. The assay is described as follows: Binding affinity for human Glucagon Receptor. Summed up:
as §1
As for `COc1cc(C(=O)N/N=C/c2cnc(O)nc2O)ccc1O`, the IC50 was more than 100 µM. `COc1cc(C(=O)N/N=C/c2ccc(C(C)C)cc2)ccc1O`: the IC50 worked out at 43 µM. The same measure, in the same setting: in the case of `COc1cc(C(=O)N/N=C/c2cccc3ccccc23)ccc1O` it was 4.8 µM. The compound `CCn1c2ccccc2c2cc(/C=N/NC(=O)c3ccc(O)c(OC)c3)ccc21` displayed an IC50 of 6.3 µM.

For the compound `COc1cc(C(=O)N/N=C/c2ccc(N(C)C)c3ccccc23)ccc1O`, the IC50 worked out at 8.1 µM. Consider `O=C(N/N=C/c1cccc2ccccc12)c1ccc(O)cc1`, for which the IC50 stood at 1.8 µM. In turn, `COc1cc(C(=O)N/N=C/c2ccc(-c3ccccc3)cc2)ccc1O` registered an IC50 of 26 µM.

On to `COc1cccc(C(=O)N/N=C/c2ccc(OC)c3ccccc23)c1`, for which the IC50 was more than 100 µM. Consider `COc1cc(C(=O)N/N=C/c2ccc(O)cc2)ccc1O`, for which the IC50 is more than 100 µM.

For `COc1cc(C(=O)N/N=C/c2cccc(Oc3cccc(C(F)(F)F)c3)c2)ccc1O`, the IC50 amounted to 4.9 µM. For `O=C(N/N=C/c1ccc(O)c2ccccc12)c1ccc2nccnc2c1`, the IC50 is more than 100 µM. Still for that read-out and setting: with `COc1cc(/C=N/NC(=O)c2cccc3ccccc23)ccc1O` the figure was more than 100 µM; with `O=C(N/N=C/c1ccc(O)c2ccccc12)c1ccc(O)c(F)c1`, 0.39 µM; with `O=C(N/N=C/c1ccc(O)c2ccccc12)c1ccc(O)nc1`, more than 100 µM. As to `COc1ccc(/C=N/NC(=O)c2ccc(O)c(OC)c2)cc1O`, the IC50 was more than 100 µM.

As to `O=C(N/N=C/c1ccc(O)c2ccccc12)c1ccc(O)c(O)c1`, the IC50 amounted to 3.4 µM. Turning to `COc1cc(C(=O)N/N=C/c2ccc(C(C)(C)C)cc2)ccc1O`, the IC50 worked out at 29 µM. Same read-out and setting: with `O=C(N/N=C/c1ccc(O)c2ccccc12)c1cc(Cl)c(O)c(Cl)c1` the figure was 34 µM; with `Nc1ccc(C(=O)N/N=C/c2ccc(O)c3ccccc23)cc1`, more than 100 µM; with `COc1cc(C(=O)N/N=C/c2ccc(-c3ccc(C)c(Cl)c3)o2)ccc1O`, 12 µM. Compound `Nc1cc(C(=O)N/N=C/c2ccc(O)c3ccccc23)ccc1O` came in with an IC50 of 2 µM. Compound `O=C(N/N=C/c1ccc(O)c2ccccc12)c1ccc(O)cc1O` gave an IC50 of 28 µM. The same measure, in the same setting: with `O=C(N/N=C/c1ccc(O)c2ccccc12)c1ccc(O)cc1` the figure was 1.2 µM; with `O=C(N/N=C/c1ccc(O)c2ccccc12)c1ccc(O)c(CN2CCOCC2)c1`, more than 100 µM; with `COc1ccc(/C=N/NC(=O)c2ccc(O)c(OC)c2)cc1`, more than 100 µM.

For `COc1cc(C(=O)N/N=C/c2ccc(OC(F)(F)F)cc2)ccc1O`, the IC50 stood at 43 µM. `O=C(N/N=C/c1ccc(O)c2ccccc12)c1ccc(O)c(Br)c1` gave an IC50 of 0.83 µM. `COc1cc(C(=O)N/N=C(\C)c2cccc3ccccc23)ccc1O` displayed an IC50 of more than 100 µM. Take `O=C(N/N=C/c1ccc(O)c2ccccc12)c1ccc2[nH]ccc2c1`: the IC50 was more than 100 µM.

In turn, `COc1cc(C(=O)N/N=C/c2ccc(O)c3ccccc23)cc(Cl)c1O` showed an IC50 of 60 µM. Same read-out and setting: with `COc1cc(C(=O)N/N=C/c2ccc(/C=C/c3ccccc3)cc2)ccc1O` the figure was more than 100 µM. Compound `O=C(O)c1ccc(C(=O)N/N=C/c2ccc(O)c3ccccc23)cc1` had an IC50 of more than 100 µM. For the compound `COc1cc(C(=O)N/N=C/c2c[nH]c3ccccc23)ccc1O`, the IC50 came to 23 µM. As for `COc1cc(C(=O)N/N=C/c2ccc(OC)c3ccccc23)ccc1O`, the IC50 came to 2.9 µM.

`O=C(N/N=C/c1ccc(O)c2ccccc12)c1cc2cc(O)ccc2[nH]1` gave an IC50 of more than 100 µM. The same measure, in the same setting: in the case of `COc1cc(C(=O)N/N=C/c2[nH]cnc2C)ccc1O` it was more than 100 µM; in that of `O=C(NNCc1cccc2ccccc12)c1ccc(O)cc1`, more than 100 µM; in that of `COc1cc(C(=O)N/N=C/c2ccc(O)c3ccccc23)ccc1O`, 0.72 µM. With `COc1cc(C(=O)N/N=C/c2ccnc3ccccc23)ccc1O`, the IC50 amounted to 10 µM.

Turning to `COc1ccc(/C=N/NC(=O)c2ccc(O)cc2)c2ccccc12`, the IC50 is 4.9 µM.
